Measurements from ChEMBL document CHEMBL3232994, “Searching for new derivatives of neocryptolepine: synthesis, antiproliferative, antimicrobial and antifungal activities” (Eur J Med Chem, 2014).
In brackets after ≈: the same amount, converted by molar mass. Activity calls are given as the source filed them. The calls are words filed in the database; no cut-off is given here.

Experiments:
Bacillus cereus = experiment: Antibacterial activity against Bacillus cereus ATCC 11778 assessed as growth inhibition after 18 hrs by two-fold serial dilution method; format: functional; settings: ATCC 11778, 18 h
How it was run: (§1)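 Twofold serial agar dilution on Mueller–Hinton II agar per CLSI. Final inoculum 10⁴ CFU/mL, except Enterococcus hirae ATCC 10541 at 10⁵ CFU/mL. MIC read after 18 h at 35 °C.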

Enterococcus hirae = experiment: Antibacterial activity against Enterococcus hirae ATCC 10541 assessed as growth inhibition after 18 hrs by two-fold serial dilution method; format: functional; settings: ATCC 10541, 18 h; how it was run: as §1
Micrococcus luteus [1] = experiment: Antibacterial activity against Micrococcus luteus ATCC 10240 assessed as growth inhibition after 18 hrs by two-fold serial dilution method; format: functional; settings: ATCC 10240, 18 h; how it was run: as §1
Candida albicans [2] = experiment: Antifungal activity against Candida albicans ATCC 10231 assessed as growth inhibition after 18 hrs by two-fold serial dilution method; format: functional; settings: ATCC 10231, 18 h
How it was run: (§2)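 MIC by twofold serial dilution on RPMI agar per CLSI. Final inoculum 10⁴ CFU/mL. Plates read after 18 h at 35 °C.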

Candida albicans [3] = experiment: Antifungal activity against Candida albicans SN250 assessed as growth inhibition after 18 hrs by two-fold serial dilution method; format: functional; settings: SN250, 18 h
Candida parapsilosis = experiment: Antifungal activity against Candida parapsilosis ATCC 22019 assessed as growth inhibition after 18 hrs by two-fold serial dilution method; format: functional; settings: Lodderomyces parapsilosis, ATCC 22019, 18 h
Candida albicans [4] = experiment: Antifungal activity against Candida albicans ATCC 90028 assessed as growth inhibition after 18 hrs by two-fold serial dilution method; format: functional; settings: ATCC 90028, 18 h; how it was run: as §2
Candida albicans [5] = experiment: Antifungal activity against Candida albicans SN250 assessed as […] at 2.4 to 625 ug/mL after 24 hrs by XTT reduction assay; format: functional, organism-based
Staphylococcus aureus [6] = experiment: Antibacterial activity against Staphylococcus aureus NCTC 4163 assessed as growth inhibition after 18 hrs by two-fold serial dilution method; format: functional; settings: NCTC 4163, 18 h; how it was run: as §1
Staphylococcus aureus [7] = experiment: Antibacterial activity against Staphylococcus aureus ATCC 25923 assessed as growth inhibition after 18 hrs by two-fold serial dilution method; format: functional; settings: ATCC 25923, 18 h; how it was run: as §1
Staphylococcus aureus [8] = experiment: Antibacterial activity against Staphylococcus aureus ATCC 6538 assessed as growth inhibition after 18 hrs by two-fold serial dilution method; format: functional; settings: ATCC 6538, 18 h; how it was run: as §1
Staphylococcus aureus [9] = experiment: Antibacterial activity against Staphylococcus aureus ATCC 29213 assessed as growth inhibition after 18 hrs by two-fold serial dilution method; format: functional; settings: ATCC 29213, 18 h; how it was run: as §1
[10] = tested on: Staphylococcus epidermidis; experiment: Antibacterial activity against Staphylococcus epidermidis ATCC 12228 assessed as growth inhibition after 18 hrs by two-fold serial dilution method; format: functional; settings: ATCC 12228, 18 h; how it was run: as §1
Bacillus spizizenii = experiment: Antibacterial activity against Bacillus subtilis ATCC 6633 assessed as growth inhibition after 18 hrs by two-fold serial dilution method; format: functional; settings: ATCC 6633, 18 h; how it was run: as §1
Micrococcus luteus [11] = experiment: Antibacterial activity against Micrococcus luteus ATCC 9341 assessed as growth inhibition after 18 hrs by two-fold serial dilution method; settings: ATCC 9341, 18 h
KB = experiment: Cytotoxicity against human KB cells assessed as growth inhibition after 72 hrs by SRB assay; format: functional, cell-based
How it was run: (§3)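 Cells were seeded at 10⁴/well in RPMI 1640/Opti-MEM (1:1) with 5% FBS, plus 0.01 mg/mL insulin for MCF-7, 24 h before dosing. Agents in water/medium were given at four tenfold final levels for 72 h. Cells were fixed with cold 50% TCA (1 h, 4 °C), stained with 0.4% SRB, cell-free blank. Triplicate wells, 3–5 repeats. IC50 relative to untreated control.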

Candida albicans [12] = experiment: Antifungal activity against Candida albicans SN250 assessed as inhibition of biofilm formation < MIC after 24 hrs by XTT reduction assay; format: functional, organism-based
BALB/3T3 = experiment: Cytotoxicity against mouse BALB/3T3 cells assessed as growth inhibition after 72 hrs by SRB assay; format: cell-based; settings: BALB/3T3, 72 h
How it was run: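 Mouse fibroblasts were kept in Dulbecco medium with 10% FBS, L-glutamine and pyruvate, and seeded at 10⁴/well 24 h before dosing. Agents were given at four tenfold final levels for 72 h. Cells were TCA-fixed (50%, 4 °C, 1 h) and stained with 0.4% SRB in 1% acetic acid. Triplicate wells, 3–5 repeats. IC50 versus untreated cells.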

A549 = experiment: Cytotoxicity against human A549 cells assessed as growth inhibition after 72 hrs by SRB assay; format: functional, cell-based; settings: A549, 72 h; how it was run: as §3
MCF7 = experiment: Cytotoxicity against human MCF7 cells assessed as growth inhibition after 72 hrs by SRB assay; format: functional, cell-based; settings: MCF7, 72 h; how it was run: as §3
LoVo = experiment: Cytotoxicity against human LoVo cells assessed as growth inhibition after 72 hrs by SRB assay; format: functional, cell-based; how it was run: as §3

Row | SMILES | MIC (Bacillus cereus) | MIC (Enterococcus hirae) | MIC (Micrococcus luteus [1]) | MIC (Candida albicans [2]) | MIC (Candida albicans [3]) | MIC (Candida parapsilosis) | MIC (Candida albicans [4]) | inhibition (Candida albicans [5]) | MIC (Staphylococcus aureus [6]) | MIC (Staphylococcus aureus [7]) | MIC (Staphylococcus aureus [8]) | MIC (Staphylococcus aureus [9]) | MIC [10] | MIC (Bacillus spizizenii) | MIC (Micrococcus luteus [11]) | IC50 (KB) | inhibition (Candida albicans [12]) | IC50 (BALB/3T3) | other results
1 | Cc1c2c3cc(NC(=O)CNC(=O)CN)ccc3nc-2n(C)c2ccccc12.Cl.Cl | > 200 µg/mL | > 200 µg/mL | 200 µg/mL | 200 µg/mL | 200 µg/mL | 200 µg/mL | 200 µg/mL | inactive | > 200 µg/mL | > 200 µg/mL | > 200 µg/mL | > 200 µg/mL | > 200 µg/mL | 100 µg/mL | 200 µg/mL |  |  |  | 
2 | OC(Cn1cncn1)(Cn1cncn1)c1ccc(F)cc1F [FLUCONAZOLE] |  |  |  | 1 µg/mL (≈ 3.27 µM) |  | 2 µg/mL (≈ 6.53 µM) | 1 µg/mL (≈ 3.27 µM) |  |  |  |  |  |  |  |  |  |  |  | 
3 | Cc1c2c3ccccc3nc-2n(C)c2ccc(NC(=O)[C@@H](N)Cc3cnc[nH]3)cc12.Cl | > 200 µg/mL | > 200 µg/mL | > 200 µg/mL | > 200 µg/mL | 250 µg/mL | > 200 µg/mL | > 200 µg/mL | inactive | > 200 µg/mL | > 200 µg/mL | > 200 µg/mL | > 200 µg/mL | > 200 µg/mL | > 200 µg/mL | > 200 µg/mL | 3880 nM |  |  | 
4 | O=C(O)c1cn(C2CC2)c2cc(N3CCNCC3)c(F)cc2c1=O [CIPROFLOXACIN] | 1 µg/mL (≈ 3.02 µM) | 4 µg/mL (≈ 12.1 µM) | 1 µg/mL (≈ 3.02 µM) |  |  |  |  |  | 0.25 µg/mL (≈ 0.754 µM) | 0.5 µg/mL (≈ 1.51 µM) | 0.25 µg/mL (≈ 0.754 µM) | 0.5 µg/mL (≈ 1.51 µM) | 0.25 µg/mL (≈ 0.754 µM) | < 0.125 µg/mL | 2 µg/mL (≈ 6.04 µM) |  |  |  | 
5 | Cc1c2c3cc(NC(=O)[C@@H](N)Cc4cnc[nH]4)ccc3nc-2n(C)c2ccccc12.Cl | > 200 µg/mL | > 200 µg/mL | > 200 µg/mL | > 200 µg/mL | 125 µg/mL | > 200 µg/mL | > 200 µg/mL |  | > 200 µg/mL | > 200 µg/mL | > 200 µg/mL | > 200 µg/mL | > 200 µg/mL | > 200 µg/mL | > 200 µg/mL |  |  |  | 
6 | Cc1c2c3ccccc3nc-2n(C)c2ccc(NC(=O)CN)cc12.Cl | 50 µg/mL | 100 µg/mL | 12.5 µg/mL | 100 µg/mL | 15.6 µg/mL | 100 µg/mL | 100 µg/mL |  | 12.5 µg/mL | 12.5 µg/mL | 12.5 µg/mL | 12.5 µg/mL | 12.5 µg/mL | 12.5 µg/mL | 6.25 µg/mL | 420 nM | Active | 420 nM | IC50 (A549): 80 nM; IC50 (MCF7): 460 nM; IC50 (LoVo): 60 nM
7 | Cc1c2c3cc(NC(=O)CN)ccc3nc-2n(C)c2ccccc12.Cl.Cl | 50 µg/mL | 100 µg/mL | 6.25 µg/mL | 25 µg/mL | 15.6 µg/mL | 25 µg/mL | 50 µg/mL |  | 50 µg/mL | 50 µg/mL | 50 µg/mL | 100 µg/mL | 25 µg/mL | 12.5 µg/mL | 6.25 µg/mL |  | Active |  | 
8 | Cc1c2c3cc(NC(=O)CNC(=O)[C@@H]4CCCN4)ccc3nc-2n(C)c2ccccc12.Cl.Cl | > 200 µg/mL | > 200 µg/mL | 50 µg/mL | 200 µg/mL | 200 µg/mL | 200 µg/mL | 200 µg/mL | inactive | > 200 µg/mL | > 200 µg/mL | > 200 µg/mL | 100 µg/mL | 100 µg/mL | 100 µg/mL | 50 µg/mL |  |  |  | 
9 | Cc1c2c3ccccc3nc-2n(C)c2ccccc12 | 100 µg/mL (≈ 406 µM) | 200 µg/mL (≈ 812 µM) | 50 µg/mL (≈ 203 µM) | 12.5 µg/mL (≈ 50.7 µM) | 12.5 µg/mL (≈ 50.7 µM) | 12.5 µg/mL (≈ 50.7 µM) | 12.5 µg/mL (≈ 50.7 µM) |  | 100 µg/mL (≈ 406 µM) | 200 µg/mL (≈ 812 µM) | 100 µg/mL (≈ 406 µM) | 100 µg/mL (≈ 406 µM) | 100 µg/mL (≈ 406 µM) | 50 µg/mL (≈ 203 µM) | 50 µg/mL (≈ 203 µM) |  | Active | 5770 nM | 
10 | Cc1c2c3cc(NC(=O)[C@@H]4CCCN4)ccc3nc-2n(C)c2ccccc12.Cl.Cl | 50 µg/mL | 100 µg/mL | 6.25 µg/mL | 200 µg/mL | 200 µg/mL | 200 µg/mL | 200 µg/mL |  | 12.5 µg/mL | 50 µg/mL | 12.5 µg/mL | 50 µg/mL | 12.5 µg/mL | 12.5 µg/mL | 6.25 µg/mL |  | Active |  | 
11 | Cc1c2c3ccccc3nc-2n(C)c2ccc(NC(=O)[C@@H]3CCCN3)cc12.Cl | 25 µg/mL | 100 µg/mL | 6.25 µg/mL | 100 µg/mL | 31.2 µg/mL | 50 µg/mL | 50 µg/mL |  | 12.5 µg/mL | 50 µg/mL | 12.5 µg/mL | 50 µg/mL | 12.5 µg/mL | 6.25 µg/mL | 6.25 µg/mL | 470 nM |  | 540 nM | IC50 (A549): 120 nM; IC50 (MCF7): 620 nM; IC50 (LoVo): 70 nM
12 | Cc1c2c3ccccc3nc-2n(C)c2ccc(NC(=O)CNC(=O)CN)cc12.Cl | > 200 µg/mL | > 200 µg/mL | > 200 µg/mL | > 200 µg/mL | > 500 µg/mL | > 200 µg/mL | > 200 µg/mL | inactive | > 200 µg/mL | > 200 µg/mL | > 200 µg/mL | > 200 µg/mL | > 200 µg/mL | > 200 µg/mL | > 200 µg/mL | 1540 nM |  | 2110 nM | IC50 (A549): 1440 nM; IC50 (MCF7): 4110 nM; IC50 (LoVo): 1170 nM
